From ChEMBL document CHEMBL4425095, “Novel Cephalosporins Selectively Active on Nonreplicating Mycobacterium tuberculosis” (J Med Chem, 2016)

Test system: Mycobacterium tuberculosis
Experiment: Antibacterial activity against replicating Mycobacterium bovis BCG measured at OD580 = 0.01
Format: functional
Settings: variant bovis BCG
Method in brief: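 Replicating organisms in the paper's earlier-described bacteriologic medium; 200 μL of cells at OD580 0.01 exposed to DMSO vehicle or drug in 96-well plates; growth read by optical density.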

Row | SMILES | MIC90 [µg/mL]
1 | CCCOC(=O)C1=C(C)CS[C@@H]2[C@H](NC(=O)COc3ccccc3)C(=O)N12 | > 100
2 | CC1=C(c2nc(C)no2)N2C(=O)[C@@H](NC(=O)COc3ccccc3)[C@H]2SC1 | > 100
